From ChEMBL document CHEMBL1955815, “The synthesis of ethacrynic acid thiazole derivatives as glutathione S-transferase pi inhibitors” (2012)

Tested on: HL-60
Experiment: Growth inhibition of human HL60 cells after 72 hrs by trypan blue staining
Format: functional
Conditions: HL-60, 72 h
Method in brief: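 HL-60 cells kept in RPMI-1640 with 10% heat-inactivated FBS, penicillin/streptomycin and L-glutamine at 37 °C, 5% CO2. Seeded at 4×10^4/mL in 24-well plates and exposed to a range of concentrations for 72 h. Trypan blue-positive and -negative cells were both counted. Inhibition = (1−Nt/Nc)×100%, and GI50 is the concentration giving half-maximal growth inhibition versus untreated cells.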

Row | SMILES | GI50 [nM]
1 | C=C(CC)C(=O)c1ccc(OCc2nc(-c3ccc([N+](=O)[O-])cc3)cs2)cc1Cl | 800
2 | C=C(CC)C(=O)c1ccc(OCc2nc(-c3ccc4ccccc4c3)cs2)c(Cl)c1Cl | 3600
3 | C=C(CC)C(=O)c1ccc(OCc2nc(-c3ccc(C(F)(F)F)cc3)cs2)cc1Cl | 2000
4 | C=C(CC)C(=O)c1ccc(OCC(=O)O)c(Cl)c1Cl [ETHACRYNIC ACID] | 44200
5 | C=C(CC)C(=O)c1ccc(OCc2nc(-c3ccc4ccccc4c3)cs2)c(C)c1C | 2000
6 | C=C(CC)C(=O)c1ccc(OCc2nc(-c3ccc([N+](=O)[O-])cc3)cs2)c(Cl)c1Cl | 1000
7 | C=C(C)C(=O)c1ccc(OCc2nc(-c3ccccc3)cs2)cc1Cl | 6400
8 | C=C(CC)C(=O)c1ccc(OCc2nc(-c3ccc4ccccc4c3)cs2)cc1Cl | 900
9 | C=C(C)C(=O)c1ccc(OCc2nc(-c3ccccc3)cs2)cc1C | 4700
10 | C=C(CC)C(=O)c1ccc(OCc2nc(-c3ccc(C(F)(F)F)cc3)cs2)c(C)c1C | 1500
11 | C=C(C)C(=O)c1ccc(OCc2nc(-c3ccc(C(F)(F)F)cc3)cs2)cc1Cl | 1400
12 | C=C(C)C(=O)c1ccc(OCc2nc(-c3ccc4ccccc4c3)cs2)cc1Cl | 2900
13 | C=C(CC)C(=O)c1ccc(OCc2nc(-c3ccc(C(F)(F)F)cc3)cs2)c(Cl)c1Cl | 1600

The next lines start with the values.

Row | GI50 [nM] | SMILES
14 | 3400 | C=C(C)C(=O)c1ccc(OCc2nc(-c3ccccc3)cs2)c(C)c1C
15 | 3600 | C=C(CC)C(=O)c1ccc(OCc2nc(-c3ccc([N+](=O)[O-])cc3)cs2)c(C)c1C
16 | 5900 | C=C(C)C(=O)c1ccc(OCc2nc(-c3ccc([N+](=O)[O-])cc3)cs2)cc1Cl
17 | 3100 | C=C(C)C(=O)c1ccc(OCc2nc(-c3ccc(C(F)(F)F)cc3)cs2)c(C)c1C
18 | 2300 | C=C(C)C(=O)c1ccc(OCc2nc(-c3ccc4ccccc4c3)cs2)c(C)c1C
19 | 5100 | C=C(C)C(=O)c1ccc(OCc2nc(-c3ccc([N+](=O)[O-])cc3)cs2)c(C)c1C
